# An excerpt weighted towards active compounds, which were near 4.7% of everything screened.
# ADAM17 inh: ADAM17 inhibition, QFRET primary screen. recombinant ADAM17, EDANS/DABCYL FRET peptide cleavage. inhibition, % at 6.95 µM. hit rate 0.83% among 370,000. P78536;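 active = inhibition above the mean of compounds lying between control limits plus 3 SD, set per campaign, cut at about 8.5% in these data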;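 also: 0% = DMSO-only wells as the low control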
# Target sequence (P78536 215-824 limits assumed): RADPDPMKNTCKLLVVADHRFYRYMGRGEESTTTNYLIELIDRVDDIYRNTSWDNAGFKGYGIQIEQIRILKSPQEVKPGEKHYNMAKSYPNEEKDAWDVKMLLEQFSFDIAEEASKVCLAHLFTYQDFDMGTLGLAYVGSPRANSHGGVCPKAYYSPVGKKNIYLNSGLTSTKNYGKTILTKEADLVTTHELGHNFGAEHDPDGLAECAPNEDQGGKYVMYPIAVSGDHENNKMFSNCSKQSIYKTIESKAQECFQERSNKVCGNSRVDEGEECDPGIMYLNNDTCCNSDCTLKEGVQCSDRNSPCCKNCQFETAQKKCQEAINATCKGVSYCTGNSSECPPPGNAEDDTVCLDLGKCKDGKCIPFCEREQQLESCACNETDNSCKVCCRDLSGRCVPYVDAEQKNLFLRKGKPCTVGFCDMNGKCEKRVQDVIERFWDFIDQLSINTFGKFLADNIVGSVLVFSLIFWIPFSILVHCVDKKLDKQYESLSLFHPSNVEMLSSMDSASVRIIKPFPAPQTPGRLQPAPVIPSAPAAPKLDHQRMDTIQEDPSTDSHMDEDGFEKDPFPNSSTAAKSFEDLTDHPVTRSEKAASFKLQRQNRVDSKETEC
# MT1-MMP act inh: MT1-MMP (human) activation inhibition; HT1080 RFP-PRO-GFP cells, GFP/RFP ratio fluorescence, overnight; percent of plate control window, DMSO zero; AID 651647; GFP/RFP ratio change, % at 20 µM; hit rate 0.061% among 360,000;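 active = GFP/RFP ratio change of at least 30% with cell ATP level not reduced by more than half and red fluorescence within 50% of control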
#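 Assay system: HT1080 RFP-PRO-GFP cells | Dosing: 20 µM single dose, 1% DMSO | Incubation: Cells overnight before dosing, compound overnight, 37 °C, 5% CO2 | Evaluation: GFP/RFP fluorescence ratio | Control set: DMSO-only wells and HT1080 RFP-L50D-GFP cell wells as references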
# GRIN3A LBD mod: NR3A (human) ligand-binding domain modulation. NR3A LBD differential scanning fluorimetry, Tm shift; 0% = protein alone, 100% = glycine-bound protein. Tm shift relative to glycine control, % at 25 µM. hit rate 2.5% among 340,000;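 active = melting temperature shift of at least 10% of the positive control shift, at one fixed dose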
# SKN-1 block: inhibitors of C. elegans SKN-1; AID 624304; inhibition, % at 21.8 µM; hit rate 0.49% among 360,000; C. elegans VP596 Pgst-4::GFP/RFP ratio, acrylamide-induced, 24 h;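 active = interference check ratio from 0.5 to 1.5 plus GFP to RFP signal ratio inhibition reaching or exceeding a fixed threshold, cut at about 30% in these data, passing the limit was not always enough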
# MPTP block: blocks calcium-induced mitochondrial swelling | isolated mouse mitochondria, Ca2+ swelling absorbance, 30 min | hit rate 1.4% among 360,000 | AID 602449 | inhibition, % at 10 µM;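 active = inhibition of 50% or more, scaled per plate between neutral and stimulator controls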;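 also: 0% = DMSO wells given calcium and 100% = 1 mM EGTA wells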
# ADAM10 inh: inhibits human ADAM10 | hit rate 0.62% among 370,000 | AID 720582 | inhibition, % at 7 µM | O14672 | recombinant ADAM10, EDANS/DABCYL FRET peptide cleavage, 3 h;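 active = inhibition above a per-campaign cutoff equal to the mean of compounds falling between control-based bounds plus 3 SD, cut at about 20% in these data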;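 also: 0% = DMSO wells while the 100% control is not disclosed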
# MPTP counter: membrane potential counter-screen of mitochondrial pore inhibitors | inhibition, % at 10 µM | shares compounds with MPTP block | AID 624504 | isolated mitochondria, Rhodamine 123 fluorescence | hit rate 78% among 5,000; in the data active = inhibition above about 22%;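 also: 0% = DMSO vehicle and 100% = positive control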
# MPTP swell DR: dose response confirmation of mitochondrial permeability transition pore inhibitors | hit rate 58% among 780 | shares compounds with MPTP block | IC50, µM | isolated mitochondria swelling, absorbance; in the data active = IC50 below about 20 µM
# MPTP cs DR: active in counter-screen for permeability transition pore inhibitors; IC50, µM; AID 651564; hit rate 49% among 780; isolated mitochondria counterscreen, fluorescence read-out; shares compounds with MPTP block; in the data active = IC50 below about 80 µM
# An asterisk follows results filed as active; i = inactive; . = no result given.
SMILES,ADAM17 inh,MT1-MMP act inh,GRIN3A LBD mod,SKN-1 block,MPTP block,ADAM10 inh,MPTP counter,others
CC1Sc2ccc(S(=O)(=O)N3CCC(C(=O)Nc4cccc(Cl)c4)CC3)cc2NC1=O (configuration not stated),6.2,-14.4,4.6,14.8,77.6*,14.2,84.6*,
C=C(C)CSc1nncn1/N=C/c1ccc(OC)cc1,-3.4,.,-2.2,-4.9,-0.9,6.3,.,
C=Cc1ccc(Cn2nc(-c3ccc(C)cc3)ccc2=O)cc1,4.6,1.9,-2.0,5.9,68.9*,7.5,79.3*,
NCCOc1ccccc1Cc1ccccc1,-3.7,-5.3,2.3,2.8,68.7*,-1.3,-5.6,MPTP swell DR=6.66*;MPTP cs DR=>80
O=C(NC(c1cccnc1)C(F)(F)F)c1cc(COc2ccc3c(c2)CCCC3)on1 (configuration not stated),7.6,-4.8,-2.5,-0.4,100.4*,16.9,85.9*,
CCOC(=O)/C(C(=O)Nc1ccc(Br)cc1)=C1/NC(C)(C)Cc2ccccc21,-1.7,2.2,-20.4,25.6,100.9*,4.8,89.0*,
COC(=O)c1c(Cc2ccccc2Cl)c[nH]c1C,3.4,0.9,-1.0,5.1,54.7*,10.1,24.2*,
O=S(=O)(c1ccccc1)c1cnn2c(C(F)(F)F)cc(-c3ccccc3)nc12,-7.8,-2.2,-2.3,3.4,3.1,-25.6,.,
Cc1ccccc1-n1c(=O)c2ccccc2n(CC(=O)NCc2ccco2)c1=O,-2.7,-3.3,-0.4,-12.9,2.2,3.6,.,
CN(C)CCCNS(=O)(=O)c1ccc(NC2CCCCCC2)c([N+](=O)[O-])c1,2.1,4.3,-4.5,4.9,85.1*,-0.5,81.2*,
CCOc1c2ccc(C(=O)NCc3ccc(OC(F)(F)F)cc3)cc2nn1CC,-150.8,-2.8,-1.6,27.0,-1.8,i,.,
Cc1ccc(SC(C)C(=O)N2CCC(C(N)=O)CC2)cc1 (configuration not stated),0.4,1.3,-0.6,-3.8,-1.2,-1.2,.,
COc1cc(Cl)cc2c1Sc1ccccc1/C2=C/CCN(C)C,.,-14.7,0.3,-4.2,82.2*,.,-4.2,
COc1cc(SC)ccc1C(=O)OCC(=O)N1CCCC1,-2.9,0.7,-2.4,3.7,1.2,1.2,.,
CC(C)(C)C(=O)NC(=S)NNC(=O)c1ccc(Cl)cc1Cl,1.9,-10.0,-2.5,9.1,75.6*,8.3,-4.8,
COC(=O)c1cc(CSc2nc3ccccc3[nH]2)oc1C,2.4,-6.4,3.1,-6.7,82.0*,2.4,40.2*,
CCCC(=O)NC(NC(=S)Nc1ccc(N=Nc2ccccc2)cc1)C(Cl)(Cl)Cl (configuration not stated),5.5,-11.1,21.6*,0.3,102.9*,3.0,61.6*,
COC[C@H]1CCCN1[C@@H]1CS(=O)(=O)N[C@H]1COCc1ccccc1,-9.1,-1.8,.,-2.9,8.3,-20.1,.,
Cc1c(NC(=O)CSc2nnc(C(C)Oc3ccc(Cl)cc3)n2-c2ccccc2)c(=O)n(-c2ccccc2)n1C (configuration not stated),-5.3,1.4,0.2,5.0,-0.7,-4.1,.,
COc1ccc(C(=O)/C(C#N)=N/Nc2ccccc2[N+](=O)[O-])cc1,-3.6,0.5,2.0,5.1,95.4*,-4.8,88.2*,
COc1ccc(CCNS(=O)(=O)c2c(C)n[nH]c2C)cc1,-3.2,.,.,.,.,-6.0,.,
O=C(CSc1nnc(-c2ccccc2)o1)Oc1ccc(Br)cc1,-6.9,18.7,-1.1,-0.2,0.8,3.2,.,
Cc1cccc(OC(C)C(=O)N2CCCc3ccccc32)c1 (configuration not stated),-1.3,1.0,2.0,8.0,10.1,-7.5,.,
CC1C(=O)N2CCCc3cc(NC(=O)C(=O)NCCN4CCOCC4)cc1c32 (configuration not stated),0.4,4.6,-0.9,-8.8,-0.1,-4.6,.,
CC1CCCC(NC(=S)Nc2ccc(SC(F)F)cc2)C1C (configuration not stated),5.1,0.8,5.6,2.9,103.1*,7.5,97.2*,
SMILES,ADAM17 inh,MT1-MMP act inh,GRIN3A LBD mod,SKN-1 block,MPTP block,ADAM10 inh,MPTP counter,others
CN1CC2=Cc3ccccc3OC23Oc2ccccc2C=C3C1,0.6,-27.0,-1.6,27.4,64.6*,-0.1,-6.2,MPTP swell DR=i;MPTP cs DR=>80
COc1cc(S(=O)(=O)Nc2ccc(C)cc2)ccc1N=Cc1c(C)c(C#N)c(=O)n(C)c1O,1.2,1.9,2.4,1.6,2.7,-2.8,.,
CC(C)(C)OC(=O)NCc1ccccc1/C=C/S(=O)(=O)NCc1ccc(F)cc1,8.5,.,.,.,.,10.1,.,
N#C/C(=N/Nc1ccc(OC(F)(F)F)cc1)C(N)=S,0.1,-28.2,16.5*,54.5*,82.7*,3.9,86.9*,
COc1ccccc1Oc1ccc(S(=O)(=O)NCc2ccccn2)cc1,0.2,0.0,-0.2,24.4,70.1*,-4.6,37.8*,
Cc1cccc(-c2cc(NC=O)c3ncc(-c4cccc(C(=O)N(C)C)c4)n3c2)c1,-24.7,-9.4,.,-3.4,-1.8,-69.3,.,
CC(C)COc1ccc(S(=O)(=O)NNC(=O)c2cc3ccccc3o2)cc1,7.6,-1.7,-20.5,5.0,60.3*,13.7,49.9*,
CCOc1ccc(Cl)cc1-c1cc(C(=O)Nc2cc(OC)ccc2OC)[nH]n1,.,-4.1,.,-4.0,0.4,.,.,
OC1CCC(NC(=S)Nc2ccc(SC(F)F)cc2)CC1 (configuration not stated),-3.8,-0.7,-9.4,5.6,-1.7,-3.3,.,
O=[N+]([O-])c1ccc(N2CCN(Cc3ccccc3)CC2)s1,3.8,29.9,-1.4,-4.9,0.4,11.7,.,
Cc1c(C(=O)N2CCCCC2)oc2ccc(S(=O)(=O)N3CC(C)CC(C)C3)cc12 (configuration not stated),.,-18.7,8.1,-1.7,83.3*,.,43.8*,
CCOC(=O)c1cn(Cc2ccc(Cl)cc2Cl)c2cc(C)nn2c1=O,-55.0,5.6,-0.3,3.9,1.9,-108.3,.,
CCCN(CCC)S(=O)(=O)c1ccc(NC(=O)c2cc(C(=O)OC)cc([N+](=O)[O-])c2)cc1,-2.6,7.1,5.0,-24.2,87.9*,-5.1,-8.8,MPTP swell DR=10.7*;MPTP cs DR=4.49*
COc1ccc(C(=O)N/N=C/c2ccc(OC(=O)c3ccccc3)cc2)cc1,5.3,2.1,1.4,8.3,1.0,-11.2,.,
CCCc1cc(=O)oc2cc(OCC(=O)NCCN3CCOCC3)c(Cl)cc12,-16.4,-3.6,.,20.1,1.0,-79.2,.,
CN(NS(=O)(=O)c1ccc(Br)cc1)c1nc(C(F)(F)F)nc2ccccc12,1.5,0.5,1.9,17.3,73.2*,-5.8,86.4*,

# Screening results deposited in PubChem by several laboratories.
